The subject of data set [1] is PC-3. Briefly: Cytotoxicity against human PC3 cells. It counts as cell-based.
The subject of data set [2] is Micrococcus luteus. Briefly: Antimicrobial activity against Micrococcus luteus ATCC 10240 after 24 hrs by Kirby-Bauer agar diffusion assay. The class given is functional. Put shortly:
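Modified Kirby-Bauer well diffusion. Overnight LB cultures (18–24 h) were standardized in 0.9% saline to 0.5 McFarland and mixed into melted MHII agar at 47–50 °C, giving ~5×10³ CFU/mL. 9 mm wells received 50 µL of 2.0 mM compound in 10:1 MeOH:DMSO. Plates were incubated 24 h at 37 °C, then growth-inhibition zone diameter was measured (mm) by caliper.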
A general note: Agar diffusion results depend on both activity and mobility in agar.

The subject of data set [3] is HeLa. Briefly: Cytotoxicity against human HeLa cells. It counts as cell-based.
Data set [4] concerns MCF7. Briefly: Cytotoxicity against human MCF7 cells. The class given is cell-based.

The structures appear in SMILES notation.

On to `Cc1ccnc(N=O)c1`, for which the Activity result in data set [1], in data set [3] and in data set [4] was “Non-toxic” throughout. In data set [2], the “diameter of the inhibition zone (DIZ)” value is “<=14 mm”.
`C=C(C)C(C)(C)N(O)c1cc(C)on1`: the Activity result in data set [1], in data set [3] and in data set [4] was “Non-toxic” throughout. For the same compound, in data set [2], the “diameter of the inhibition zone (DIZ)” value was more than 14 mm.
With `CC(C)(C)OC(=O)NO`, the Activity entry in data set [1], in data set [3] and in data set [4] was “Non-toxic” each time. Besides, the “diameter of the inhibition zone (DIZ)” value in data set [2] was “<=14 mm”.
For `C[C@H](NC(=O)OC(C)(C)C)C(=O)NO`, the Activity entry in data set [1], in data set [3] and in data set [4] was “Non-toxic” throughout. Besides, in data set [2], the “diameter of the inhibition zone (DIZ)” value was “<=14 mm”.
Regarding `CC(C)C[C@H](NC(=O)OC(C)(C)C)C(=O)NO`, the Activity entry in data set [1], in data set [3] and in data set [4] was “Non-toxic” each time. The “diameter of the inhibition zone (DIZ)” value in data set [2] is “<=14 mm”.
Regarding `Cc1cccc(N=O)n1`, the Activity entry in data set [1], in data set [3] and in data set [4] was “Non-toxic” in each case. For the same compound, the “diameter of the inhibition zone (DIZ)” value in data set [2] was “<=14 mm”.
Turning to `O=Nc1ccccn1`, the Activity result in data set [1], in data set [3] and in data set [4] was “Non-toxic” throughout. Further, the “diameter of the inhibition zone (DIZ)” value in data set [2] is reported as “<=14 mm”.
Regarding `CCc1cccc(N=O)n1`, the Activity result in data set [1], in data set [3] and in data set [4] was “Non-toxic” each time. Moreover, the “diameter of the inhibition zone (DIZ)” value in data set [2] is reported as “<=14 mm”.
On to `Cc1cccnc1N=O`, for which the Activity entry in data set [1], in data set [3] and in data set [4] was “Non-toxic” in each case. Besides, the “diameter of the inhibition zone (DIZ)” value in data set [2] is “<=14 mm”.
For `O=Nc1ccc(Cl)cn1`, the Activity entry in data set [1], in data set [3] and in data set [4] was “Non-toxic” throughout. Also, the “diameter of the inhibition zone (DIZ)” value in data set [2] is reported as “<=14 mm”.
Regarding `O=Nc1ccc(Br)cn1`, the Activity entry in data set [1], in data set [3] and in data set [4] was “Non-toxic” throughout. The “diameter of the inhibition zone (DIZ)” value in data set [2] is reported as “<=14 mm”.
For the compound `O=Nc1ccc(I)cn1`, the Activity entry in data set [1], in data set [3] and in data set [4] was “Non-toxic” each time. Further, in data set [2], the “diameter of the inhibition zone (DIZ)” value was “<=14 mm”.
Turning to `O=Nc1ncc(Cl)cc1Cl`, the Activity result in data set [1], in data set [3] and in data set [4] was “Non-toxic” each time. In data set [2], the “diameter of the inhibition zone (DIZ)” value is recorded as “<=14 mm”.
Consider `Cc1nc(N=O)ccc1Br`, for which the Activity entry in data set [1], in data set [3] and in data set [4] was “Non-toxic” in each case. The “diameter of the inhibition zone (DIZ)” value in data set [2] was “<=14 mm”.
Regarding `O=Nc1ncc(C(F)(F)F)cc1Cl`, the Activity result in data set [1], in data set [3] and in data set [4] was “Non-toxic” in each case. Besides, in data set [2], the “diameter of the inhibition zone (DIZ)” value is on record as “<=14 mm”.
With `O=Nc1ccc2ccccc2n1`, the Activity result in data set [1], in data set [3] and in data set [4] was “Non-toxic” each time. Also, the “diameter of the inhibition zone (DIZ)” value in data set [2] is on record as “<=14 mm”.
Regarding `Cc1cc(N=O)no1`, the Activity result in data set [1], in data set [3] and in data set [4] was “Non-toxic” throughout. Besides, in data set [2], the “diameter of the inhibition zone (DIZ)” value was “<=14 mm”.
On to `CC(C)(C)O[C@@H]1C=CC[C@H]1N(O)c1ccc(Cl)cn1`, for which the Activity result in data set [1], in data set [3] and in data set [4] was “Non-toxic” in each case. The “diameter of the inhibition zone (DIZ)” value in data set [2] was more than 14 mm.
`C=C(CN(O)c1cc(C)on1)c1ccccc1`: the Activity entry in data set [1], in data set [3] and in data set [4] was “Non-toxic” each time. In addition, in data set [2], the “diameter of the inhibition zone (DIZ)” value was more than 14 mm.
`COc1ccc(CON(C)c2ccccn2)cc1`: the Activity result in data set [1], in data set [3] and in data set [4] was “Non-toxic” throughout. In addition, the “diameter of the inhibition zone (DIZ)” value in data set [2] is given as “<=14 mm”.
For the compound `CCCN(OCc1ccc(OC)cc1)c1ccccn1`, the Activity result in data set [1], in data set [3] and in data set [4] was “Non-toxic” throughout. The “diameter of the inhibition zone (DIZ)” value in data set [2] was “<=14 mm”.
As for `CCCCCCN(OCc1ccc(OC)cc1)c1ccccn1`, the Activity entry in data set [1], in data set [3] and in data set [4] was “Non-toxic” each time. The “diameter of the inhibition zone (DIZ)” value in data set [2] is recorded as “<=14 mm”.
As to `COc1ccc(CON(CCc2ccccc2)c2ccccn2)cc1`, the Activity entry in data set [1], in data set [3] and in data set [4] was “Non-toxic” throughout. Moreover, the “diameter of the inhibition zone (DIZ)” value in data set [2] is given as “<=14 mm”.
Turning to `C=CCN(OCc1ccc(OC)cc1)c1ccccn1`, the Activity entry in data set [1], in data set [3] and in data set [4] was “Non-toxic” in each case. Also, the “diameter of the inhibition zone (DIZ)” value in data set [2] is recorded as “<=14 mm”.
Consider `COc1ccc(CON(Cc2cccc(Oc3ccccc3)c2)c2ccccn2)cc1`, for which the Activity result in data set [1], in data set [3] and in data set [4] was “Non-toxic” throughout. Besides, the “diameter of the inhibition zone (DIZ)” value in data set [2] is given as “<=14 mm”.
Turning to `COc1ccc(CON(Cc2ccc(C(F)(F)F)cc2)c2ccccn2)cc1`, the Activity entry in data set [1], in data set [3] and in data set [4] was “Non-toxic” throughout. The “diameter of the inhibition zone (DIZ)” value in data set [2] is listed as “<=14 mm”.
In the case of `COc1ccc(CON(Cc2ccc(OC(F)(F)F)cc2)c2ccccn2)cc1`, the Activity entry in data set [1], in data set [3] and in data set [4] was “Non-toxic” throughout. In addition, in data set [2], the “diameter of the inhibition zone (DIZ)” value is reported as “<=14 mm”.
Turning to `COc1ccc(CON(Cc2ccccc2)c2cccnc2)cc1`, the Activity entry in data set [1], in data set [3] and in data set [4] was “Non-toxic” throughout.
As for `COc1ccc(CON(Cc2ccccc2)Cc2ccccn2)cc1`, the Activity entry in data set [1], in data set [3] and in data set [4] was “Non-toxic” in each case.
Consider `CC(C)(C)OC1C=C[C@@H](N(O)c2ccc(Cl)cn2)C1` (mixture of isomers), for which the Activity entry in data set [1], in data set [3] and in data set [4] was “Non-toxic” in each case. In addition, in data set [2], the “diameter of the inhibition zone (DIZ)” value is more than 14 mm.
On to `CC(C)OC1C=C[C@@H](N(O)c2ccc(Cl)cn2)C1` (mixture of isomers), for which the Activity result in data set [1], in data set [3] and in data set [4] was “Non-toxic” throughout. Also, in data set [2], the “diameter of the inhibition zone (DIZ)” value is reported as more than 14 mm.
For the compound `COC1C=C[C@@H](N(O)c2ccc(Br)cn2)C1` (mixture of isomers), the Activity entry in data set [1], in data set [3] and in data set [4] was “Non-toxic” each time. Moreover, in data set [2], the “diameter of the inhibition zone (DIZ)” value was more than 14 mm.
In the case of `CC(C)OC1C=C[C@@H](N(O)c2ccc(Br)cn2)C1` (mixture of isomers), the Activity result in data set [1], in data set [3] and in data set [4] was “Non-toxic” each time. Further, the “diameter of the inhibition zone (DIZ)” value in data set [2] was more than 14 mm.
As for `CC(C)(C)OC1C=C[C@@H](N(O)c2ccc(Br)cn2)C1` (mixture of isomers), the Activity entry in data set [1], in data set [3] and in data set [4] was “Non-toxic” in each case. For the same compound, in data set [2], the “diameter of the inhibition zone (DIZ)” value was more than 14 mm.
Consider `COC1C=C[C@@H](N(O)c2cccc(C)n2)C1` (mixture of isomers), for which the Activity result in data set [1], in data set [3] and in data set [4] was “Non-toxic” in each case. In addition, the “diameter of the inhibition zone (DIZ)” value in data set [2] was more than 14 mm.
On to `Cc1cccc(N(O)[C@@H]2C=CC(OC(C)C)C2)n1` (mixture of isomers), for which the Activity result in data set [1], in data set [3] and in data set [4] was “Non-toxic” throughout. The “diameter of the inhibition zone (DIZ)” value in data set [2] is reported as more than 14 mm.
Take `COC1C=C[C@@H](N(O)c2cc(C)on2)C1` (mixture of isomers): the Activity entry in data set [1], in data set [3] and in data set [4] was “Non-toxic” each time. Besides, in data set [2], the “diameter of the inhibition zone (DIZ)” value was more than 14 mm.
Consider `Cc1cc(N(O)[C@@H]2C=CC(OC(C)(C)C)C2)no1` (mixture of isomers), for which the Activity result in data set [1], in data set [3] and in data set [4] was “Non-toxic” each time. Further, the “diameter of the inhibition zone (DIZ)” value in data set [2] is reported as more than 14 mm.
`C=C(C)C(C)N(O)C(=O)[C@H](C)NC(=O)OC(C)(C)C` (mixture of isomers): the Activity entry in data set [1], in data set [3] and in data set [4] was “Non-toxic” in each case. Besides, the “diameter of the inhibition zone (DIZ)” value in data set [2] is on record as “<=14 mm”.
Consider `O=C(Cc1ccccc1)N1OC2C=CC1C2` (racemic), for which the Activity entry in data set [1], in data set [3] and in data set [4] was “Non-toxic” each time. Further, in data set [2], the “diameter of the inhibition zone (DIZ)” value is “<=14 mm”.

For the origin of these results see ChEMBL document CHEMBL1914331, “N-O chemistry for antibiotics: discovery of N-alkyl-N-(pyridin-2-yl)hydroxylamine scaffolds as selective antibacterial agents using nitroso Diels-Alder and ene chemistry” (J Med Chem, 2011).
